# Reference: ChEMBL document CHEMBL1152489, “Synthesis and biological evaluation of a novel series of 1,5-benzothiazepine derivatives as potential antimicrobial agents” (2009)
# Activity calls are given as the source filed them. No cut-off for these calls is given here.
# Columns and labels:
# [1] = test system: Candida albicans; assay: Antifungal activity against Candida albicans ATCC 10231 at 200 ug/disk after 24 hrs by disk diffusion method; format: functional; details: for zone of inhibition at 200 µg/disc: ATCC 10231, 24 h, read-out: IZ
# In short: (§1)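 Disk diffusion on media seeded with the organism. Sterile paper discs (6 mm) carried test compound dissolved in DMSO at 12.5, 50, 100 or 200 µg/disc. DMSO-only discs served as controls. Plates were incubated 24 h at 37 °C. The read-out is the growth-inhibition zone diameter in mm, averaged over three trials (±1 mm).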
# [2] = test system: Candida albicans; assay: Antifungal activity against Candida albicans ATCC 10231 at 100 ug/disk after 24 hrs by disk diffusion method; format: functional; details: for zone of inhibition at 100 µg/disc: ATCC 10231, 24 h, read-out: IZ; in short: as §1
# [3] = test system: Candida albicans; assay: Antifungal activity against Candida albicans ATCC 10231 at 50 ug/disk after 24 hrs by disk diffusion method; format: functional; details: for zone of inhibition at 50 µg/disc: ATCC 10231, 24 h, read-out: IZ; in short: as §1
# [4] = test system: Staphylococcus aureus; assay: Antibacterial activity against Staphylococcus aureus ATCC 25923 at 200 ug/disk after 24 hrs by disk diffusion method; format: functional; details: for zone of inhibition at 200 µg/disc: ATCC 25923, 24 h, read-out: IZ; in short: as §1
# [5] = test system: Staphylococcus aureus; assay: Antibacterial activity against Staphylococcus aureus ATCC 25923 at 100 ug/disk after 24 hrs by disk diffusion method; format: functional; details: for zone of inhibition at 100 µg/disc: ATCC 25923, 24 h, read-out: IZ; in short: as §1
# [6] = test system: Staphylococcus aureus; assay: Antibacterial activity against Staphylococcus aureus ATCC 25923 at 50 ug/disk after 24 hrs by disk diffusion method; format: functional; details: for zone of inhibition at 50 µg/disc: ATCC 25923, 24 h, read-out: IZ; in short: as §1
# [7] = test system: Staphylococcus epidermidis; assay: Antibacterial activity against Staphylococcus epidermidis ATCC 26069 at 200 ug/disk after 24 hrs by disk diffusion method; format: functional; details: for zone of inhibition at 200 µg/disc: ATCC 26069, 24 h, read-out: IZ; in short: as §1
# [8] = test system: Staphylococcus epidermidis; assay: Antibacterial activity against Staphylococcus epidermidis ATCC 26069 at 100 ug/disk after 24 hrs by disk diffusion method; format: functional; details: for zone of inhibition at 100 µg/disc: ATCC 26069, 24 h, read-out: IZ; in short: as §1
# [9] = test system: Staphylococcus epidermidis; assay: Antibacterial activity against Staphylococcus epidermidis ATCC 26069 at 50 ug/disk after 24 hrs by disk diffusion method; format: functional; details: for zone of inhibition at 50 µg/disc: ATCC 26069, 24 h, read-out: IZ; in short: as §1
# [10] = test system: Escherichia coli; assay: Antibacterial activity against Escherichia coli ATCC 44752 at 200 ug/disk after 24 hrs by disk diffusion method; format: functional, organism-based; in short: as §1
# [11] = test system: Escherichia coli; assay: Antibacterial activity against Escherichia coli ATCC 44752 at 100 ug/disk after 24 hrs by disk diffusion method; format: functional, organism-based; in short: as §1
# [12] = test system: Escherichia coli; assay: Antibacterial activity against Escherichia coli ATCC 44752 at 50 ug/disk after 24 hrs by disk diffusion method; format: functional, organism-based; in short: as §1
Structure (SMILES),zone of inhibition at 200 µg/disc [1] [mm],zone of inhibition at 100 µg/disc [2] [mm],zone of inhibition at 50 µg/disc [3] [mm],zone of inhibition at 200 µg/disc [4] [mm],zone of inhibition at 100 µg/disc [5] [mm],zone of inhibition at 50 µg/disc [6] [mm],zone of inhibition at 200 µg/disc [7] [mm],zone of inhibition at 100 µg/disc [8] [mm],zone of inhibition at 50 µg/disc [9] [mm],inhibition zone (IZ) [10],inhibition zone (IZ) [11],inhibition zone (IZ) [12],inhibition zone (IZ) [3],inhibition zone (IZ) [9],further results
CC(=O)C1=C(C)Nc2ccccc2SC1c1ccccc1[N+](=O)[O-] (stereo unspecified),16,13,11,12,11,8,10,9,7,inactive,inactive,inactive,,,
CC(=O)C1=C(C)Nc2ccccc2SC1c1ccc(O)cc1 (stereo unspecified),17,17,15,10,9.5,7,12,11,11,inactive,inactive,inactive,,,
CC(=O)C1=C(C)Nc2cc(Cl)ccc2SC1c1ccccc1 (stereo unspecified),13,9,7,10,7,7,11,8,7,inactive,inactive,inactive,,,
CCOC(=O)C1=C(C)Nc2ccccc2SC1c1ccccc1Cl (stereo unspecified),,,,,,,,,,inactive,inactive,inactive,inactive,inactive,inhibition zone (IZ) [1]: inactive; inhibition zone (IZ) [2]: inactive; inhibition zone (IZ) [4]: inactive; inhibition zone (IZ) [5]: inactive; inhibition zone (IZ) [6]: inactive; inhibition zone (IZ) [7]: inactive; inhibition zone (IZ) [8]: inactive
CCOC(=O)C1=C(C)Nc2ccccc2SC1c1ccc(C)cc1 (stereo unspecified),,,,,,,,,,inactive,inactive,inactive,inactive,inactive,inhibition zone (IZ) [1]: inactive; inhibition zone (IZ) [2]: inactive; inhibition zone (IZ) [4]: inactive; inhibition zone (IZ) [5]: inactive; inhibition zone (IZ) [6]: inactive; inhibition zone (IZ) [7]: inactive; inhibition zone (IZ) [8]: inactive
CC(=O)C1=C(C)Nc2ccccc2SC1c1ccc(C)cc1 (stereo unspecified),23,16,16,10,9,7,7,7,7,inactive,inactive,inactive,,,
CCOC(=O)C1=C(C)Nc2ccccc2SC1c1ccc(F)cc1 (stereo unspecified),,,,,,,,,,inactive,inactive,inactive,inactive,inactive,inhibition zone (IZ) [1]: inactive; inhibition zone (IZ) [2]: inactive; inhibition zone (IZ) [4]: inactive; inhibition zone (IZ) [5]: inactive; inhibition zone (IZ) [6]: inactive; inhibition zone (IZ) [7]: inactive; inhibition zone (IZ) [8]: inactive
CC(=O)C1=C(C)Nc2cc(Cl)ccc2SC1c1ccc([N+](=O)[O-])cc1 (stereo unspecified),14,11,9,11,7,7,11,11,10,inactive,inactive,inactive,,,
CC(=O)C1=C(C)Nc2cc(Cl)ccc2SC1c1ccc(F)cc1 (stereo unspecified),10,9,8,9,9,8,8,8,7,inactive,inactive,inactive,,,
CC(=O)C1=C(C)Nc2cc(Cl)ccc2SC1c1ccccc1Cl (stereo unspecified),15,12,10,11,8,7,10,7,7,inactive,inactive,inactive,,,
CC(=O)C1=C(C)Nc2ccccc2SC1c1ccccc1 (stereo unspecified),10,7,,11,8,6.5,10,7,,inactive,inactive,inactive,inactive,inactive,
CC(=O)C1=C(C)Nc2ccccc2SC1c1ccc([N+](=O)[O-])cc1 (stereo unspecified),20,18,16,13,12,10,13,12,10,inactive,inactive,inactive,,,
CC(=O)C1=C(C)Nc2cc(Cl)ccc2SC1c1ccc(Br)cc1 (stereo unspecified),15,11,10,11,10,9,11,10,9,inactive,inactive,inactive,,,
CC(=O)C1=C(C)Nc2ccccc2SC1c1ccc(F)cc1 (stereo unspecified),20,20,18,10,9,7,11,11,10,inactive,inactive,inactive,,,
CC(=O)C1=C(C)Nc2cc(Cl)ccc2SC1c1ccc(Cl)cc1Cl (stereo unspecified),,,,10,7,,,,,inactive,inactive,inactive,inactive,inactive,inhibition zone (IZ) [1]: inactive; inhibition zone (IZ) [2]: inactive; inhibition zone (IZ) [6]: inactive; inhibition zone (IZ) [7]: inactive; inhibition zone (IZ) [8]: inactive
CC(=O)C1=C(C)Nc2ccccc2SC1c1ccccc1Cl (stereo unspecified),15,15,12,9,8,8,9,7.5,7.5,inactive,inactive,inactive,,,
CC(=O)C1=C(C)Nc2cc(Cl)ccc2SC1c1ccc(Cl)cc1 (stereo unspecified),13,11,10,10,7.5,7,10,7.5,7,inactive,inactive,inactive,,,
CCOC(=O)C1=C(C)Nc2ccccc2SC1c1ccc([N+](=O)[O-])cc1 (stereo unspecified),7,6.5,,7,6.5,,,,,inactive,inactive,inactive,inactive,inactive,inhibition zone (IZ) [6]: inactive; inhibition zone (IZ) [7]: inactive; inhibition zone (IZ) [8]: inactive
